Measured values as given in ChEMBL document CHEMBL3588831, “Synthesis and in Vivo Evaluation of [123I]Melanin-Targeted Agents” (J Med Chem, 2015).

Key:
Mus musculus [1] = experiment: Biodistribution in large gastrointestinal tract of C57BL/6J mouse bearing mouse B16F0 cells at 0.37 to 1.85 MBq, iv after 24 hrs by gamma counting method; type: ADME, organism-based, Large intestine; details: in vivo
Method in brief: (§1)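 Female C57BL/6J mice (5−6 weeks), s.c. inoculated on left flank with 3 × 10^5 B16F0 cells in Ca2+/Mg2+-free PBS, used 11 days later (tumors 2−12 mm). Radiotracer given via tail vein in 100 μL (~0.37 MBq for 1−24 h, 1.85 MBq for 48 h). Organs dissected, weighed, γ-counted, decay corrected. Expressed as % ID/g against injected-dose dilutions. Mean ± SEM, n = 5.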

Spleen [2] = experiment: Biodistribution in spleen of C57BL/6J mouse bearing mouse B16F0 cells at 0.37 to 1.85 MBq, iv after 16 hrs by gamma counting method; type: ADME, organism-based; details: in vivo; method in brief: as §1
Spleen [3] = experiment: Biodistribution in spleen of C57BL/6J mouse bearing mouse B16F0 cells at 0.37 to 1.85 MBq, iv after 48 hrs by gamma counting method; type: ADME, organism-based; details: in vivo; method in brief: as §1
Kidney = experiment: Biodistribution in kidney of C57BL/6J mouse bearing mouse B16F0 cells at 0.37 to 1.85 MBq, iv after 48 hrs by gamma counting method; type: ADME, organism-based; details: in vivo; method in brief: as §1
Spleen [4] = experiment: Biodistribution in spleen of C57BL/6J mouse bearing mouse B16F0 cells at 0.37 to 1.85 MBq, iv after 6 hrs by gamma counting method; type: ADME, organism-based; details: in vivo; method in brief: as §1
Liver [5] = experiment: Biodistribution in liver of C57BL/6J mouse bearing mouse B16F0 cells at 0.37 to 1.85 MBq, iv after 16 hrs by gamma counting method; type: ADME, organism-based; details: in vivo; method in brief: as §1
[6] = Ratio of AUC in tumor to bone of C57BL/6J mouse bearing mouse B16F0 cells at 0.37 to 1.85 MBq, iv by gamma counting method; type: ADME, organism-based; details: in vivo
Method in brief: (§2)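 Biodistribution in B16F0-bearing C57BL/6J mice given i.v. tail-vein tracer (~0.37 MBq for 1–24 h, 1.85 MBq for 48 h). Sacrifice at 1, 3, 6, 16, 24 and 48 h, then organs dissected, weighed and γ-counted as decay-corrected % ID/g. Tumor AUC divided by each organ AUC; mean of ratios ± SEM, n = 5.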

[7] = Stability in eyes of C57BL/6J mouse bearing mouse B16F0 cells assessed as intact parent compound level at 0.37 to 1.85 MBq, iv after 3 hrs by radio-HPLC and radio-TLC method; type: ADME, organism-based, Eye; details: in the assay text read “20 MBq” for “0.37 to 1.85 MBq”, read-out: Stability
Method in brief: (§3)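 Tumor-bearing C57BL/6J mice were sampled 3 and 24 h after i.v. tracer. Tissue was sonicated in CH3CN/water (3:2) with cold iodo standard and KI, then centrifuged. Urine was diluted and spiked; plasma was spiked, with CH3CN precipitation for TLC. Intact fraction came from silica radio-TLC (spot matching standard Rf) and radio-HPLC with precolumn/C18 column switching.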

Liver [8] = experiment: Biodistribution in liver of C57BL/6J mouse bearing mouse B16F0 cells at 0.37 to 1.85 MBq, iv after 1 hr by gamma counting method; type: ADME, organism-based; details: in vivo; method in brief: as §1
Mus musculus [9] = experiment: Biodistribution in small gastrointestinal tract of C57BL/6J mouse bearing mouse B16F0 cells at 0.37 to 1.85 MBq, iv after 3 hrs by gamma counting method; type: ADME, organism-based, Small intestine; details: in vivo; method in brief: as §1
Mus musculus [10] = experiment: Biodistribution in eyes of C57BL/6J mouse bearing mouse B16F0 cells at 0.37 to 1.85 MBq, iv after 3 hrs by gamma counting method; type: ADME, organism-based, Eye; details: in vivo; method in brief: as §1
Mus musculus [11] = experiment: Biodistribution in tumor of C57BL/6J mouse bearing mouse B16F0 cells at 0.37 to 1.85 MBq, iv after 48 hrs by gamma counting method; type: ADME, organism-based; details: in vivo; method in brief: as §1
Mus musculus [12] = experiment: Biodistribution in tumor of C57BL/6J mouse bearing mouse B16F0 cells at 0.37 to 1.85 MBq, iv after 6 hrs by gamma counting method; type: ADME, organism-based; details: in vivo; method in brief: as §1
Mus musculus [13] = experiment: Biodistribution in eyes of C57BL/6J mouse bearing mouse B16F0 cells at 0.37 to 1.85 MBq, iv after 1 hr by gamma counting method; type: ADME, organism-based, Eye; details: in vivo; method in brief: as §1
Mus musculus [14] = experiment: Biodistribution in tumor of C57BL/6J mouse bearing mouse B16F0 cells at 0.37 to 1.85 MBq, iv after 1 hr by gamma counting method; type: ADME, organism-based; details: in vivo; method in brief: as §1
Mus musculus [15] = experiment: Biodistribution in thyroid gland of C57BL/6J mouse bearing mouse B16F0 cells at 0.37 to 1.85 MBq, iv after 1 hr by gamma counting method; type: ADME, organism-based; details: in vivo; method in brief: as §1
[16] = Ratio of AUC in tumor to gastrointestinal tract of C57BL/6J mouse bearing mouse B16F0 cells at 0.37 to 1.85 MBq, iv by gamma counting method; type: ADME, organism-based; details: in vivo; method in brief: as §2
[17] = Stability in urine of C57BL/6J mouse bearing mouse B16F0 cells assessed as drug degradation at 0.37 to 1.85 MBq, iv after 24 hrs by radio-HPLC and radio-TLC method; type: ADME, organism-based; details: in vivo, in the assay text read “20 MBq” for “0.37 to 1.85 MBq”; method in brief: as §3
Mus musculus [18] = experiment: Biodistribution in eyes of C57BL/6J mouse bearing mouse B16F0 cells at 0.37 to 1.85 MBq, iv after 24 hrs by gamma counting method; type: ADME, organism-based, Eye; details: in vivo; method in brief: as §1
[19] = Ratio of AUC in tumor to thyroid gland of C57BL/6J mouse bearing mouse B16F0 cells at 0.37 to 1.85 MBq, iv by gamma counting method; type: ADME, organism-based; details: in vivo; method in brief: as §2
Spleen [20] = experiment: Biodistribution in spleen of C57BL/6J mouse bearing mouse B16F0 cells at 0.37 to 1.85 MBq, iv after 1 hr by gamma counting method; type: ADME, organism-based; details: in vivo; method in brief: as §1
Mus musculus [21] = experiment: Biodistribution in large gastrointestinal tract of C57BL/6J mouse bearing mouse B16F0 cells at 0.37 to 1.85 MBq, iv after 16 hrs by gamma counting method; type: ADME, organism-based, Large intestine; details: in vivo; method in brief: as §1
Mus musculus [22] = experiment: Biodistribution in eyes of C57BL/6J mouse bearing mouse B16F0 cells at 0.37 to 1.85 MBq, iv after 6 hrs by gamma counting method; type: ADME, organism-based, Eye; details: in vivo; method in brief: as §1
Mus musculus [23] = experiment: Biodistribution in tumor of C57BL/6J mouse bearing mouse B16F0 cells at 0.37 to 1.85 MBq, iv after 3 hrs by gamma counting method; type: ADME, organism-based; details: in vivo; method in brief: as §1
Mus musculus [24] = experiment: Biodistribution in small gastrointestinal tract of C57BL/6J mouse bearing mouse B16F0 cells at 0.37 to 1.85 MBq, iv after 1 hr by gamma counting method; type: ADME, organism-based, Small intestine; details: in vivo; method in brief: as §1
Mus musculus [25] = experiment: Biodistribution in eyes of C57BL/6J mouse bearing mouse B16F0 cells at 0.37 to 1.85 MBq, iv after 48 hrs by gamma counting method; type: ADME, organism-based, Eye; details: in vivo; method in brief: as §1
Mus musculus [26] = experiment: Biodistribution in thyroid gland of C57BL/6J mouse bearing mouse B16F0 cells at 0.37 to 1.85 MBq, iv after 16 hrs by gamma counting method; type: ADME, organism-based; details: in vivo; method in brief: as §1
Mus musculus [27] = experiment: Biodistribution in thyroid gland of C57BL/6J mouse bearing mouse B16F0 cells at 0.37 to 1.85 MBq, iv after 3 hrs by gamma counting method; type: ADME, organism-based; details: in vivo; method in brief: as §1
Mus musculus [28] = experiment: Biodistribution in small gastrointestinal tract of C57BL/6J mouse bearing mouse B16F0 cells at 0.37 to 1.85 MBq, iv after 48 hrs by gamma counting method; type: ADME, organism-based; details: in vivo; method in brief: as §1
Mus musculus [29] = experiment: Biodistribution in small gastrointestinal tract of C57BL/6J mouse bearing mouse B16F0 cells at 0.37 to 1.85 MBq, iv after 6 hrs by gamma counting method; type: ADME, organism-based, Small intestine; details: in vivo; method in brief: as §1

Compound | Drug uptake (Mus musculus [1]) [% ID/g] | Drug uptake (Spleen [2]) [% ID/g] | Drug uptake (Spleen [3]) [% ID/g] | Drug uptake (Kidney) [% ID/g] | Drug uptake (Spleen [4]) [% ID/g] | Drug uptake (Liver [5]) [% ID/g] | Ratio [6] | remaining at 3 h [7] [%] | Drug uptake (Liver [8]) [% ID/g] | Drug uptake (Mus musculus [9]) [% ID/g] | Drug uptake (Mus musculus [10]) [% ID/g] | Drug uptake (Mus musculus [11]) [% ID/g] | Drug uptake (Mus musculus [12]) [% ID/g] | Drug uptake (Mus musculus [13]) [% ID/g] | Drug uptake (Mus musculus [14]) [% ID/g] | Drug uptake (Mus musculus [15]) [% ID/g] | Ratio [16] | Stability [17] | Drug uptake (Mus musculus [18]) [% ID/g] | Ratio [19] | other results
O=C(CN1Cc2ccccc2C1=O)N1C[C@H]2CN(Cc3ccc([123I])cc3)C[C@H]2C1 | 1 | 0.2 | 0.09 | 0.2 | 0.4 | 0.7 | 25 | 90 | 12.3 | 15.2 | 18.5 | 5 | 10.4 | 18.2 | 10.3 | 1.9 | 2.9 | Unstable | 18.4 | 6 | Drug uptake (Spleen [20]): 0.2 % ID/g; Drug uptake (Mus musculus [21]): 1.4 % ID/g; Drug uptake (Mus musculus [22]): 21.8 % ID/g; Drug uptake (Mus musculus [23]): 10.8 % ID/g; Drug uptake (Mus musculus [24]): 21.4 % ID/g; Drug uptake (Mus musculus [25]): 15.8 % ID/g; Drug uptake (Mus musculus [26]): 1 % ID/g; Drug uptake (Mus musculus [27]): 1.5 % ID/g; Drug uptake (Mus musculus [28]): 0.1 % ID/g; Drug uptake (Mus musculus [29]): 2.6 % ID/g
O=C(c1ccc2c(n1)NCCC2)N1CCN(Cc2ccc([123I])cc2)CC1 | 1.7 | 0.3 | 0.05 | 0.4 | 1 | 0.9 | 65.5 | 60 | 19.5 | 63.8 | 56.4 | 5.6 | 32.5 | 40.3 | 19.2 | 5.1 | 1.8 | Unstable | 30.8 | 7.2 | Drug uptake (Spleen [20]): 3.5 % ID/g; Drug uptake (Mus musculus [21]): 2.3 % ID/g; Drug uptake (Mus musculus [22]): 52.8 % ID/g; Drug uptake (Mus musculus [23]): 32.1 % ID/g; Drug uptake (Mus musculus [24]): 45.6 % ID/g; Drug uptake (Mus musculus [25]): 19 % ID/g; Drug uptake (Mus musculus [26]): 2.5 % ID/g; Drug uptake (Mus musculus [27]): 2.7 % ID/g; Drug uptake (Mus musculus [28]): 0.1 % ID/g; Drug uptake (Mus musculus [29]): 11.5 % ID/g
O=C(c1ccc2cccnc2n1)N1CCN(Cc2ccc([123I])cc2)CC1 | 1.4 | 0.8 | 0.2 | 0.5 | 2.1 | 2.4 | 44 | 60 | 15.9 | 14.1 | 36 | 13.1 | 19.4 | 32 | 17.1 | 2.3 | 5.5 | Unstable | 35.1 | 5 | Drug uptake (Spleen [20]): 2.6 % ID/g; Drug uptake (Mus musculus [21]): 1.8 % ID/g; Drug uptake (Mus musculus [22]): 37.2 % ID/g; Drug uptake (Mus musculus [23]): 20 % ID/g; Drug uptake (Mus musculus [24]): 14.4 % ID/g; Drug uptake (Mus musculus [25]): 31.6 % ID/g; Drug uptake (Mus musculus [26]): 1.6 % ID/g; Drug uptake (Mus musculus [27]): 2.2 % ID/g; Drug uptake (Mus musculus [28]): 0.2 % ID/g; Drug uptake (Mus musculus [29]): 6.1 % ID/g
O=C(CN1Cc2ccccc2C1=O)NC1CCN(Cc2ccc([123I])cc2)CC1 | 8 | 1.3 | 0.1 | 0.3 | 3.6 | 7.1 | 65.8 | 90 | 41.8 | 12 | 20.8 | 13.2 | 18.1 | 13.7 | 6.2 | 3.4 | 3 | Unstable | 41.4 | 5.8 | Drug uptake (Spleen [20]): 9.6 % ID/g; Drug uptake (Mus musculus [21]): 8.1 % ID/g; Drug uptake (Mus musculus [22]): 28.1 % ID/g; Drug uptake (Mus musculus [23]): 11.6 % ID/g; Drug uptake (Mus musculus [24]): 11.9 % ID/g; Drug uptake (Mus musculus [25]): 38.7 % ID/g; Drug uptake (Mus musculus [26]): 2.3 % ID/g; Drug uptake (Mus musculus [27]): 3.4 % ID/g; Drug uptake (Mus musculus [28]): 0.3 % ID/g; Drug uptake (Mus musculus [29]): 9.8 % ID/g
